Reference: ChEMBL document CHEMBL1147539, “Synthesis and biological evaluation of novel, selective, nonsteroidal glucocorticoid receptor antagonists” (Bioorg Med Chem Lett, 2004)
Values belong to the compound of their own block, whether it stands above or below them.

How the values were obtained:
[1] = target: T1, Glucocorticoid receptor (Homo sapiens, UniProt P04150)
T1 sequence (P04150 whole entry): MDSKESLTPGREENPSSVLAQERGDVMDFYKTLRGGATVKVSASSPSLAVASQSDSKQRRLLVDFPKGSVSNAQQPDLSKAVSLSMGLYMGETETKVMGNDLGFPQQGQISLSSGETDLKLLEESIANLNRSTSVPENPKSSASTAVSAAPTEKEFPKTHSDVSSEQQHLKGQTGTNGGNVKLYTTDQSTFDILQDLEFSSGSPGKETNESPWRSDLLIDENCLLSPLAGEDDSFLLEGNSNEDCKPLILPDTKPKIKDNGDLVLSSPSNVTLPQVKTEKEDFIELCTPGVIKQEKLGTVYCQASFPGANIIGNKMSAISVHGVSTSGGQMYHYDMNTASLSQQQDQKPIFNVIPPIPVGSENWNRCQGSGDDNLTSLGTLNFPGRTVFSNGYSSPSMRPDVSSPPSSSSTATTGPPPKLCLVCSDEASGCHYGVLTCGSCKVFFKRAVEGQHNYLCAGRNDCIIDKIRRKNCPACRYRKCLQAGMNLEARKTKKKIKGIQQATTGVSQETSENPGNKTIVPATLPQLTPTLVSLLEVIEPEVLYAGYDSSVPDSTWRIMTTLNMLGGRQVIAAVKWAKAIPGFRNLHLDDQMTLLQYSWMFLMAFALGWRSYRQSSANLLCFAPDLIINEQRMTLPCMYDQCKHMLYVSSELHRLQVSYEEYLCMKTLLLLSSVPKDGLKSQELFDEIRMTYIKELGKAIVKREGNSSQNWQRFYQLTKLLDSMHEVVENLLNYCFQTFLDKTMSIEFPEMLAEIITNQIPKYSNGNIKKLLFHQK

[2] = target: T2, Androgen receptor (Homo sapiens, UniProt P10275); test: Displacement of [3H]mibolerone from human Androgen receptor
T2 sequence (P10275 whole entry): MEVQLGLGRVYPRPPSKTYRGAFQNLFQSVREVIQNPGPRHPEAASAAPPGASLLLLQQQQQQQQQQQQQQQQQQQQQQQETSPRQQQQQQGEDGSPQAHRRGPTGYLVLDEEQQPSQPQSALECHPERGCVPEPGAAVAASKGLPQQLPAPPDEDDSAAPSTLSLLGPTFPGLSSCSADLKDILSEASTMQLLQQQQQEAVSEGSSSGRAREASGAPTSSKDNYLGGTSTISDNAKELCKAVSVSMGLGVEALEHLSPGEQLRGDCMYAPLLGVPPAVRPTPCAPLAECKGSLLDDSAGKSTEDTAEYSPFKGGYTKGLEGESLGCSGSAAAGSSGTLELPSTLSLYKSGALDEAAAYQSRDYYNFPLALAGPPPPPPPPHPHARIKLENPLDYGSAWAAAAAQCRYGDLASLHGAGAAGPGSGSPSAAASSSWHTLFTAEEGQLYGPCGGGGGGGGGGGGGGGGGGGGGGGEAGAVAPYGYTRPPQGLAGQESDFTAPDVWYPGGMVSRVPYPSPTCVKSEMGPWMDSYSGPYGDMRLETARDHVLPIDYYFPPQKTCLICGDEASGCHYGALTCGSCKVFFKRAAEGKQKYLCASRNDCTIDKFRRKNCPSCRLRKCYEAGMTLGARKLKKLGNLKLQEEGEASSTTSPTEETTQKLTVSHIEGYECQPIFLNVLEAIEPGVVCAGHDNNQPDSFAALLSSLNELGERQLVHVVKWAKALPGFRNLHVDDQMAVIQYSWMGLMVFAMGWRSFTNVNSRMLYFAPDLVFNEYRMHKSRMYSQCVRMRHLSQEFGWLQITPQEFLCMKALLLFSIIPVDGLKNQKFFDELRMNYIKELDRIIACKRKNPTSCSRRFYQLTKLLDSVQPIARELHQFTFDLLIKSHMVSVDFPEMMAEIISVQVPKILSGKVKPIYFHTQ

[3] = target: T1, Glucocorticoid receptor; test: Displacement of [3H]dexamethasone from human Glucocorticoid receptor (GR)
[4] = target: T1, Glucocorticoid receptor; test: Effect on human Glucocorticoid receptor (GR) in a whole cell assay to measure functional cellular GR-antagonism (GRAF)
[5] = target: T3, Mineralocorticoid receptor (Homo sapiens, UniProt P08235); test: Displacement of [3H]aldosterone from human Mineralocorticoid receptor
T3 sequence (P08235 whole entry): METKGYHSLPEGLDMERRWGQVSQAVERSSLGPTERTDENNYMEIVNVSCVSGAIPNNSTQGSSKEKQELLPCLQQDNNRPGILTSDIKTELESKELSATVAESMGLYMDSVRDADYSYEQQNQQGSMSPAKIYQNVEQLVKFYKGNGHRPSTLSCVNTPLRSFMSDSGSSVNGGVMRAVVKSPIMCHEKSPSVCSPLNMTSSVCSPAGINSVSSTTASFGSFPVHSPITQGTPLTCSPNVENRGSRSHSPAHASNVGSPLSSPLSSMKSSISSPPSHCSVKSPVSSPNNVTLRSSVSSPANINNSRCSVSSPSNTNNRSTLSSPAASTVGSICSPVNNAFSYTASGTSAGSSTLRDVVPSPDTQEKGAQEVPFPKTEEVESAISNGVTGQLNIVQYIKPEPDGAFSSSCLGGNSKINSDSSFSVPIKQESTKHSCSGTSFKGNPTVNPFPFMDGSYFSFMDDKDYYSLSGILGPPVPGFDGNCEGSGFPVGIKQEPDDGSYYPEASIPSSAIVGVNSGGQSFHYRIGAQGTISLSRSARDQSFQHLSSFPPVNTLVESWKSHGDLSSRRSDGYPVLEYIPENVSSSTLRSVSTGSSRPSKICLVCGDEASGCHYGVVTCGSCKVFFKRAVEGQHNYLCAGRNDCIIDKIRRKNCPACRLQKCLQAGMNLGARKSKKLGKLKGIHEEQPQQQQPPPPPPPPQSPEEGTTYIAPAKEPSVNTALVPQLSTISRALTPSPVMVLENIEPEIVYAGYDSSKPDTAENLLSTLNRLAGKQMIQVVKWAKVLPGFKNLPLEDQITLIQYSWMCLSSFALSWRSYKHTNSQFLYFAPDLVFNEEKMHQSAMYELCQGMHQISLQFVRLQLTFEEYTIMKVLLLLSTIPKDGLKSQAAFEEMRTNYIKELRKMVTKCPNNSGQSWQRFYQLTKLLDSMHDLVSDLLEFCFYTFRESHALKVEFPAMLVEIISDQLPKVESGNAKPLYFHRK
Summary of the method: (§1)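 Human steroid receptor (PR, MR, AR, ERα) binding measured by radioligand displacement, with IC50s determined in duplicate. Values without a range come from a single experiment, and values with a range are geometric means of repeat experiments.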

[6] = target: T1, Glucocorticoid receptor; test: Displacement of [3H]dexamethasone from human Glucocorticoid receptor (GR); Value ranges from 1382-1049 nM
Summary of the method: (§2)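 Binding to human GR; IC50 reported as the geometric mean of two experiments (three for some values), each run in duplicate, with the range of the experiments given.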

[7] = target: T4, Progesterone receptor (Homo sapiens, UniProt P06401); test: Displacement of [3H]progesterone from human Progesterone receptor
T4 sequence (P06401 whole entry): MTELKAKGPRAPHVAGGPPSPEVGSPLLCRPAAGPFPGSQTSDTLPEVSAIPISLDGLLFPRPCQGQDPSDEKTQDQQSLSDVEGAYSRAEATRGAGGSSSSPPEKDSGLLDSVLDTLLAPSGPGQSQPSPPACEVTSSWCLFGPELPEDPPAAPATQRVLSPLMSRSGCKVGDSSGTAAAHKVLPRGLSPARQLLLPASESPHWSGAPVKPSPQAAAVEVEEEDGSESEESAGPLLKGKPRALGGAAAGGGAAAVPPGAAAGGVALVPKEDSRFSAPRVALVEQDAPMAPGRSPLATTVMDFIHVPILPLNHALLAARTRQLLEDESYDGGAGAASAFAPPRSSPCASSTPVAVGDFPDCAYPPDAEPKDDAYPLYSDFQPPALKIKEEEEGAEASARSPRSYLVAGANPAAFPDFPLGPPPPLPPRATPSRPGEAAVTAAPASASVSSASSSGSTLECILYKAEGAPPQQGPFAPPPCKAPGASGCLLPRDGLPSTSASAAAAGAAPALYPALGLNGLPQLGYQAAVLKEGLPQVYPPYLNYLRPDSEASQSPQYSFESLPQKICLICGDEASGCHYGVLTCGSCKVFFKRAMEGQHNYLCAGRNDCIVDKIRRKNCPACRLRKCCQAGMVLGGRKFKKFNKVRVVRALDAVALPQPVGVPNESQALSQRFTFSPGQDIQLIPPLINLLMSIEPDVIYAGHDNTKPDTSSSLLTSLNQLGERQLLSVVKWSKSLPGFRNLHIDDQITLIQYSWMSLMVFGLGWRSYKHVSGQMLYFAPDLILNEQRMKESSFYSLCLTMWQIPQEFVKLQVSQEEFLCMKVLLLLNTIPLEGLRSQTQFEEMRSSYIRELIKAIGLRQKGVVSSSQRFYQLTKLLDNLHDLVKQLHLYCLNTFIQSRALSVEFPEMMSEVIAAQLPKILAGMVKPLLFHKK
Summary of the method: as §1

[8] = target: T1, Glucocorticoid receptor; remark: listed apart in the source
[9] = target: T1, Glucocorticoid receptor; test: Displacement of [3H]dexamethasone from human Glucocorticoid receptor (GR); Value ranges from 1428-1433 nM
Summary of the method: as §2

[10] = target: T1, Glucocorticoid receptor; test: Displacement of [3H]dexamethasone from human Glucocorticoid receptor (GR); […]
[11] = target: T1, Glucocorticoid receptor; test: Displacement of [3H]dexamethasone from human Glucocorticoid receptor (GR); Value ranges from 159-161 nM
Summary of the method: as §2

[12] = target: T1, Glucocorticoid receptor; test: Displacement of [3H]dexamethasone from human Glucocorticoid receptor (GR); Value ranges from 5-6 nM
Summary of the method: as §2

[13] = target: T1, Glucocorticoid receptor; test: Displacement of [3H]dexamethasone from human Glucocorticoid receptor (GR); Value ranges from 3-4 nM
Summary of the method: as §2

Structure (SMILES): COc1cccc2c1-c1ccc(NS(C)(=O)=O)cc1C(c1cccnc1)O2 (configuration not stated)
IC50 [1]: 460 nM

Structure (SMILES): COC(=O)c1cccc2c1-c1ccc(NS(C)(=O)=O)cc1C(c1ccccc1)O2 (configuration not stated)
IC50 [6]: 1200 nM

Structure (SMILES): COc1cccc2c1-c1ccc(NC(=O)c3ccccc3)cc1C(c1ccccc1)O2 (configuration not stated)
IC50 [4]: 289 nM
IC50 [8]: 404 nM

Structure (SMILES): COc1cccc2c1-c1ccc(NS(C)(=O)=O)cc1C(C1CCCCC1)O2 (configuration not stated)
IC50 [10]: 47 nM
IC50 [4]: 630 nM

Structure (SMILES): CCC(=O)Nc1ccc2c(c1)C(c1ccccc1)Oc1cccc(OC)c1-2 (configuration not stated)
IC50 [4]: 124 nM
IC50 [11]: 160 nM

Results, then the compound that gave them:

IC50 [2]: > 10000 nM
IC50 [3]: 2 nM
IC50 [4]: 78 nM
IC50 [5]: 1220 nM
Structure (SMILES): COc1cccc2c1-c1ccc(NS(C)(=O)=O)cc1C(c1cc(C)cc(C)c1)O2 (configuration not stated)

IC50 [2]: > 10000 nM
IC50 [3]: 1 nM
IC50 [4]: 21 nM
IC50 [5]: 333 nM
IC50 [7]: 236 nM
Structure (SMILES): COc1cccc2c1-c1ccc(NS(C)(=O)=O)cc1C(c1cccc(C)c1)O2 (configuration not stated)

IC50 [9]: 1430 nM
Structure (SMILES): COc1cccc2c1-c1ccc(NS(C)(=O)=O)cc1C(c1ccccn1)O2 (configuration not stated)

IC50 [12]: 6 nM
IC50 [4]: 122 nM
Structure (SMILES): COc1cccc(C2Oc3cccc(OC)c3-c3ccc(NS(C)(=O)=O)cc32)c1 (configuration not stated)

IC50 [13]: 3 nM
IC50 [4]: 378 nM
Structure (SMILES): COc1cccc2c1-c1ccc(NS(C)(=O)=O)cc1C(c1ccc(Cl)c(Cl)c1)O2 (configuration not stated)
